Activity calls are given as the source filed them. The calls are words filed in the database; no cut-off is given here.
The compounds below were run against Peroxisome proliferator-activated receptor gamma (Homo sapiens) (UniProt P37231) (assay: Agonist activity at PPARgamma in rat Ac2F cells assessed as luciferase activity after 6 hrs by reporter gene assay).
For `CCCCCCCCC1OC(=O)c2c(O)cccc21` (racemic), the Activity was “Dose-dependent effect”.

The compounds below were run against Peroxisome proliferator-activated receptor gamma (Homo sapiens) (UniProt P37231) (assay: Agonist activity at PPARgamma in rat Ac2F cells assessed as luciferase activity at 0.1 to 10 uM after 6 hrs by reporter gene assay).
With `CCCCCCCCC1OC(=O)c2cccc(O)c21` (stereo not given) the Activity was “Active”.
`CCCCCCCCC1OC(=O)c2c(O)cccc21` (racemic) was tested, and the Activity was “Active”.

These compounds were tested against T1, Peroxisome proliferator-activated receptor gamma (Homo sapiens) (UniProt P37231) (assay: Binding affinity to GST-tagged PPARgamma LBD at 50 uM after 4 hrs by TR-FRET competitive binding assay).
T1 sequence (whole entry): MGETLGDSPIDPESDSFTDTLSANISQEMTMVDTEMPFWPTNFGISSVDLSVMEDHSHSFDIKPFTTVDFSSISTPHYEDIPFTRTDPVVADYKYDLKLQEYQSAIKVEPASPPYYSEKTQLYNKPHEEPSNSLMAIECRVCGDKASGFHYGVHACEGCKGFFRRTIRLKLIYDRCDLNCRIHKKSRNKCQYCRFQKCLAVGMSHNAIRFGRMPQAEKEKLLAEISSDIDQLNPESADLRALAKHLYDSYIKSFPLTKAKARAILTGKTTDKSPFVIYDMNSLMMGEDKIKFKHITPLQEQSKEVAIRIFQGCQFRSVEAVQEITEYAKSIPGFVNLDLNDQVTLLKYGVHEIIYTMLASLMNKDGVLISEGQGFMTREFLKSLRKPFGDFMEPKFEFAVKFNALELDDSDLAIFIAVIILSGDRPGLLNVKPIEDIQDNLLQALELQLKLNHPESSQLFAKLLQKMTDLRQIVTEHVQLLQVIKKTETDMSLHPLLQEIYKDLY
Procedure, shortened: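 LanthaScreen TR-FRET competitive binding. Mix of 0.5 nM GST-tagged PPAR-γ LBD, 5 nM terbium anti-GST antibody and 5 nM Fluormone Pan-PPAR Green tracer, with compound at 50 µM and DMSO solvent control. Incubated 4 h in the dark. Read as the 520/495 nm emission ratio (counting 0.1 s, integration 20 µs). Mean + s.d., n = 3.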
For `O=C1OC(=O)c2c(O)cccc21`, the Activity was “Active”.
For `CCCCCCCCC1OC(=O)c2cccc(O)c21` (stereo not given), the Activity was “Active”.
For `CCCCCCCCC1(CCCCCCCC)OC(=O)c2cccc(O)c21`, the Activity was “inactive”.
In the case of `CCCCCCCCC1(OCc2ccccc2)OC(=O)c2c(OCc3ccccc3)cccc21` (stereo not given), the Activity is reported as “inactive”.
With `CCCCCCCCOC(=O)c1cccc(O)c1C(=O)O` the Activity was “Active”.
`CCCCCCCCC1OC(=O)c2c(OC)cccc21` (stereo not given) was tested, and the Activity was “inactive”.
In the case of `CCCCCCCCC1(CCCCCCCC)OC(=O)c2c(O)cccc21`, the Activity is reported as “inactive”.
With `CCCCCCCCCC(=O)Oc1cccc2c1C(=O)OC2=O` the Activity was “inactive”.
For `CCCCCCCCC1(OC)OC(=O)c2c(OCc3ccccc3)cccc21` (stereo not given), the Activity was “inactive”.
`CN(CCOc1ccc(CC2SC(=O)NC2=O)cc1)c1ccccn1` (stereo not given) was tested, and the Activity was “Active”.
For `CCCCCCCCC1OC(=O)c2c(O)cccc21` (racemic), the Activity was “Active”.
In the case of `O=C1OC(=O)c2ccccc21`, the Activity is reported as “inactive”.
With `CCCCCCCCC1(O)OC(=O)c2cccc(O)c21` (stereo not given) the Activity was “inactive”.
With `CCCCCCCCC1(O)OC(=O)c2c(OCc3ccccc3)cccc21` (stereo not given) the Activity was “inactive”.
In the case of `CCCCCCCCOC(=O)c1cccc([N+](=O)[O-])c1C(=O)O`, the Activity is reported as “Active”.
In the case of `CCCCCCCCC1(O)OC(=O)c2c(O)cccc21` (stereo not given), the Activity is reported as “inactive”.
In the case of `O=C1OC(=O)c2c1cccc2[N+](=O)[O-]`, the Activity is reported as “inactive”.

— ChEMBL document CHEMBL2057138, “Design and synthesis of marine fungal phthalide derivatives as PPAR-γ agonists” (Bioorg Med Chem, 2012)
